ChEMBL document CHEMBL4190394, “Discovery of Novel Pazopanib-Based HDAC and VEGFR Dual Inhibitors Targeting Cancer Epigenetics and Angiogenesis Simultaneously” (J Med Chem, 2018)
Calls of active or inactive are those of the source. No cut-off for these calls is given here.

Key:
[1] = molecular target: T1, Vascular endothelial growth factor receptor 2 (Homo sapiens, UniProt P35968); assay: Inhibition of VEGFR-2 (unknown origin) at 0.2 uM after 40 mins by kinase-Glo assay relative to control
Procedure, shortened: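 VEGFR-2 tested at a single 200 nM concentration in a Kinase-Glo assay. Compound, kinase, substrate and ATP incubated 40 min at room temperature, then Kinase-Glo reagent added for 15 min and luminescence read. Inhibition rate reported. Replicates n ≥ 2.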

[2] = molecular target: Histone deacetylase; assay type: protein assay, Homo sapiens
[3] = molecular target: Histone deacetylase 2 (Homo sapiens, UniProt Q92769)
Histone deacetylase 2, sequence (Q92769 whole entry): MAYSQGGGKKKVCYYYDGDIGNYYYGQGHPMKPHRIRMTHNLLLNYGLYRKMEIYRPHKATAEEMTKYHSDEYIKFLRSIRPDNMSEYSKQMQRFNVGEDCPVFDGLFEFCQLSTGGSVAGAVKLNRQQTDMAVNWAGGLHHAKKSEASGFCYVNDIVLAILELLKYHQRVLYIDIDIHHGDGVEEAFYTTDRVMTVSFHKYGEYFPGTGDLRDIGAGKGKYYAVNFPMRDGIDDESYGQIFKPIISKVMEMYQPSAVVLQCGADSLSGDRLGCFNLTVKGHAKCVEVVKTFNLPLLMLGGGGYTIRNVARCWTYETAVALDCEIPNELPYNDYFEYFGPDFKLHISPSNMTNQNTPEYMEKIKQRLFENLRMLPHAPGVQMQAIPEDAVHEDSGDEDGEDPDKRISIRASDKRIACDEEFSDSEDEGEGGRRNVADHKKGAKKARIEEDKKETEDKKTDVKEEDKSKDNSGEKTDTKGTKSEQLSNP

[4] = molecular target: Histone deacetylase 1 (Homo sapiens, UniProt Q13547); assay: Inhibition of HDAC1 (unknown origin) using fluorogenic substrate preincubated for 5 mins followed by substrate addition measured after 30 mins by fluorescence-based assay
Histone deacetylase 1, sequence (Q13547 whole entry): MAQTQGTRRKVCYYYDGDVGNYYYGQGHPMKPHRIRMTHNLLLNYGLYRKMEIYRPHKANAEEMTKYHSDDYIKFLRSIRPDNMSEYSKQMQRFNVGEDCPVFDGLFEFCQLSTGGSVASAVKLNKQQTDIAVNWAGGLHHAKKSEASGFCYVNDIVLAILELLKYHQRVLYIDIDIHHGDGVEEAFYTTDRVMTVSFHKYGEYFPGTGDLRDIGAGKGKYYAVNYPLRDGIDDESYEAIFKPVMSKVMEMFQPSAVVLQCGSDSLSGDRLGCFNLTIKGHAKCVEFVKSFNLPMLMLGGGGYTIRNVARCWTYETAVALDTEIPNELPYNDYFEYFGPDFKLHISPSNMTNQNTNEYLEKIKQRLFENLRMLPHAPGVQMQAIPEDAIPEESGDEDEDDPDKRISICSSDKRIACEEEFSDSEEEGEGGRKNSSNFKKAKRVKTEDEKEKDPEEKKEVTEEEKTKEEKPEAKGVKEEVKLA

[5] = system: HT-29; assay: Antiproliferative activity against human HT-29 cells after 72 hrs by MTT assay; assay type: functional, cell-based; details: HT-29, 72 h
[6] = system: HEL; assay: Antiproliferative activity against human HEL cells after 72 hrs by MTT assay; assay type: functional, cell-based
[7] = system: KG-1; assay: Antiproliferative activity against human KG1 cells after 72 hrs by MTT assay; assay type: functional, cell-based; details: KG-1, 72 h
[8] = molecular target: Histone deacetylase 3 (Homo sapiens, UniProt O15379)
Histone deacetylase 3, sequence (O15379 whole entry): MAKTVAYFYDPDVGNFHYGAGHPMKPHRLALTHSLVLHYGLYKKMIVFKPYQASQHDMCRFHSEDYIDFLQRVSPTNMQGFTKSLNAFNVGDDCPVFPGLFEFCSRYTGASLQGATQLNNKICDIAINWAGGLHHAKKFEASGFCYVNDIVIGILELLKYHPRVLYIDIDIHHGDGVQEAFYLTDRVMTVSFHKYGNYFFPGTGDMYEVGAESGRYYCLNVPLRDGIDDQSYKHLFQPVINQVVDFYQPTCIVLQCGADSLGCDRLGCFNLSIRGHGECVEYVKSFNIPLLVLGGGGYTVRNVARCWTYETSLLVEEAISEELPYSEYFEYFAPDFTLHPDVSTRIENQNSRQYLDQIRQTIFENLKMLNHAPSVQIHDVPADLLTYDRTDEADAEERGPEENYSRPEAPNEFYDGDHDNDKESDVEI

[9] = system: AGS; assay: Antiproliferative activity against human AGS cells after 72 hrs by MTT assay; assay type: functional, cell-based
[10] = system: MDA-MB-231; assay: Antiproliferative activity against human MDA-MB-231 cells after 72 hrs by MTT assay; assay type: functional, cell-based; details: MDA-MB-231, 72 h
[11] = system: K562; assay: Antiproliferative activity against human K562 cells after 72 hrs by MTT assay; assay type: functional, cell-based; details: K562, 72 h
[12] = system: HT-1080; assay: Antiproliferative activity against human HT1080 cells after 72 hrs by MTT assay; assay type: functional, cell-based; details: HT-1080, 72 h
[13] = system: ACHN; assay: Antiproliferative activity against human ACHN cells after 72 hrs by MTT assay; assay type: functional, cell-based
[14] = system: HeLa; assay: Antiproliferative activity against human HeLa cells after 72 hrs by MTT assay; assay type: functional, cell-based
[15] = system: MOLT-4; assay: Antiproliferative activity against human MOLT4 cells after 72 hrs by MTT assay; assay type: functional, cell-based; details: MOLT-4, 72 h
[16] = system: PC-3; assay: Antiproliferative activity against human PC3 cells after 72 hrs by MTT assay; assay type: functional, cell-based; details: PC-3, 72 h
[17] = system: HT-29; assay: Antitumor activity against human HT-29 cells xenografted in BALB/c nu mouse assessed as tumor growth level at 50 mg/kg, po administered for 25 consecutive days measured every 3 days during compound dosing relative to control; assay type: functional
Procedure, shortened: (§1)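 HT-29 cells (1×10^7) implanted s.c. in right flank of male BALB/c-nu mice aged 5–6 weeks. At about 100 mm³ (day 10), mice randomized 6 per group and dosed orally for 25 consecutive days. Controls received PBS with 5% DMSO. T/C is mean RTV (Vt/V0) treated over control. TGI taken from final tumor weights. Student's two-tailed t test.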

[18] = system: Thoracic aorta; assay: Antiangiogenic activity in Sprague-Dawley rat thoracic aorta ring assessed as reduction in micro-vessel growth at 5 uM treated every day for 6 days by matrigel-based inverted microscopic analysis relative to control; assay type: functional, tissue-based
Procedure, shortened: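 Aortas taken from 4–6-week-old Sprague–Dawley rats, cut into 1-mm rings and embedded in Matrigel. Rings held 30 min at 37 °C, 5% CO2, then treated daily for 6 days with compound or 0.5% DMSO vehicle. Microvessel outgrowth photographed on day 7 at ×200. Three independent experiments.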

[19] = molecular target: T1, Vascular endothelial growth factor receptor 2; assay: Inhibition of VEGF-stimulated VEGFR2 phosphorylation in human HUVEC cells at 100 nM preincubated for 2 hrs followed by VEGF stimulation by Western blot analysis; assay type: cell-based
Procedure, shortened: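 HUVECs pretreated 2 h with compound or DMSO, then stimulated with VEGF (50 ng/ml). Cells lysed in ice-cold RIPA and protein measured by BCA. Lysates run on SDS-PAGE and immunoblotted for phospho-VEGFR-2, with total VEGFR-2 as loading control. Detection by ECL.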

[20] = system: HT-29; assay: Antitumor activity against human HT-29 cells xenografted in BALB/c nu mouse assessed as tumor growth inhibition at 50 mg/kg, po administered for 25 consecutive days measured every 3 days during compound dosing relative to control; assay type: functional; details: HT-29, po, read-out: TGI; procedure, shortened: as §1
[21] = system: HUVEC; assay: Antiangiogenic activity in human HUVEC cells assessed as reduction in capillary-like tubular network formation at 0.1 uM after 6 hrs by phase-contrast microscopy; assay type: functional, cell-based
Procedure, shortened: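 HUVECs trypsinized and seeded at 40000/well on Matrigel polymerized 0.5 h at 37 °C. Cells held 6 h at 37 °C in M199 with 5% FBS, with compound or DMSO. Tube formation viewed and photographed by phase-contrast microscopy at 200 magnification. Three independent experiments.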

[22] = molecular target: Histone deacetylase 8 (Homo sapiens, UniProt Q9BY41); assay: Inhibition of HDAC8 (unknown origin) using fluorogenic Boc-Lys(trifluoroacetyl)-AMC as substrate preincubated for 5 mins followed by substrate addition measured after 30 mins by fluorescence-based assay
Histone deacetylase 8, sequence (Q9BY41 whole entry): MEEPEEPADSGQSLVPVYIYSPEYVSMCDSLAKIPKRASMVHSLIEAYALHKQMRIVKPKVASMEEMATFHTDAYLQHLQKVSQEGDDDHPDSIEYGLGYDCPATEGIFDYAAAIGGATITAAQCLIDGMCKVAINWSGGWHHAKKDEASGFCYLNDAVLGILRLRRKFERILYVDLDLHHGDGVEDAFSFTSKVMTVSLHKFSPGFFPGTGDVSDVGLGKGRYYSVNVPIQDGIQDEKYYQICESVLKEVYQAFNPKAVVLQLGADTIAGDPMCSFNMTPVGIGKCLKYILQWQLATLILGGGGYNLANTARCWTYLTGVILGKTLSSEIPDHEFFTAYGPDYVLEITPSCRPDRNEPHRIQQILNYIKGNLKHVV

[23] = molecular target: Protein deacetylase HDAC6 (Homo sapiens, UniProt Q9UBN7); assay: Inhibition of HDAC6 (unknown origin) using fluorogenic Boc-Lys(acetyl)-AMC as substrate preincubated for 5 mins followed by substrate addition measured after 30 mins by fluorescence-based assay
Protein deacetylase HDAC6, sequence (Q9UBN7 whole entry): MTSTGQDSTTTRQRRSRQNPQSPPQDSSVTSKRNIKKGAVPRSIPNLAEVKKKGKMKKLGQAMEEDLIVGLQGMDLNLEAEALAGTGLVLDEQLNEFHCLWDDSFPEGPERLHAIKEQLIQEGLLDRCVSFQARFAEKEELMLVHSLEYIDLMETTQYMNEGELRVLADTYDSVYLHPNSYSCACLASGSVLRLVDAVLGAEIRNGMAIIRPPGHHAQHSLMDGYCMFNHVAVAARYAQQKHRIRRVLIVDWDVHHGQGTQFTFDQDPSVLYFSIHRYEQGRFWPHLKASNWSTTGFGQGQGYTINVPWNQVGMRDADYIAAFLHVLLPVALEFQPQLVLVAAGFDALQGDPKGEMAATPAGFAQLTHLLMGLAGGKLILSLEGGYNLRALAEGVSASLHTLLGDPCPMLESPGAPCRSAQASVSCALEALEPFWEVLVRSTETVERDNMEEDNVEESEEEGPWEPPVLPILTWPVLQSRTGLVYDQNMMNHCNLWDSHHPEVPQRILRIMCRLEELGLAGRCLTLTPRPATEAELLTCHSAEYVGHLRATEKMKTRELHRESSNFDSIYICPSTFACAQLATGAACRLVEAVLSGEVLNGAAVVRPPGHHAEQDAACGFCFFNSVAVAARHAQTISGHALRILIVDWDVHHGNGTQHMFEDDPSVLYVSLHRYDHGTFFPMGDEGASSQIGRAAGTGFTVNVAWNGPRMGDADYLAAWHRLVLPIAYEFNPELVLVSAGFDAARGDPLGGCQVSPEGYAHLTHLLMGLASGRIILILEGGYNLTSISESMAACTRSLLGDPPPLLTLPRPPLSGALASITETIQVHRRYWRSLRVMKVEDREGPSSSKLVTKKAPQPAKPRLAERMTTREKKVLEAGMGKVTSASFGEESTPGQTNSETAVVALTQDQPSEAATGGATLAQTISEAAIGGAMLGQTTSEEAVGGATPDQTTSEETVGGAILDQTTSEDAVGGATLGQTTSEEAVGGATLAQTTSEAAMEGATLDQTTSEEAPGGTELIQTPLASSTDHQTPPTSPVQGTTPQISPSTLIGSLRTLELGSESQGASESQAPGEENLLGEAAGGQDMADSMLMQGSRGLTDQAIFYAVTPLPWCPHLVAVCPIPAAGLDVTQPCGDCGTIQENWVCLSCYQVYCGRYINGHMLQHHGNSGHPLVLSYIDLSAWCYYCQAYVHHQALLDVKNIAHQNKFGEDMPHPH

T1 sequence (P35968 whole entry): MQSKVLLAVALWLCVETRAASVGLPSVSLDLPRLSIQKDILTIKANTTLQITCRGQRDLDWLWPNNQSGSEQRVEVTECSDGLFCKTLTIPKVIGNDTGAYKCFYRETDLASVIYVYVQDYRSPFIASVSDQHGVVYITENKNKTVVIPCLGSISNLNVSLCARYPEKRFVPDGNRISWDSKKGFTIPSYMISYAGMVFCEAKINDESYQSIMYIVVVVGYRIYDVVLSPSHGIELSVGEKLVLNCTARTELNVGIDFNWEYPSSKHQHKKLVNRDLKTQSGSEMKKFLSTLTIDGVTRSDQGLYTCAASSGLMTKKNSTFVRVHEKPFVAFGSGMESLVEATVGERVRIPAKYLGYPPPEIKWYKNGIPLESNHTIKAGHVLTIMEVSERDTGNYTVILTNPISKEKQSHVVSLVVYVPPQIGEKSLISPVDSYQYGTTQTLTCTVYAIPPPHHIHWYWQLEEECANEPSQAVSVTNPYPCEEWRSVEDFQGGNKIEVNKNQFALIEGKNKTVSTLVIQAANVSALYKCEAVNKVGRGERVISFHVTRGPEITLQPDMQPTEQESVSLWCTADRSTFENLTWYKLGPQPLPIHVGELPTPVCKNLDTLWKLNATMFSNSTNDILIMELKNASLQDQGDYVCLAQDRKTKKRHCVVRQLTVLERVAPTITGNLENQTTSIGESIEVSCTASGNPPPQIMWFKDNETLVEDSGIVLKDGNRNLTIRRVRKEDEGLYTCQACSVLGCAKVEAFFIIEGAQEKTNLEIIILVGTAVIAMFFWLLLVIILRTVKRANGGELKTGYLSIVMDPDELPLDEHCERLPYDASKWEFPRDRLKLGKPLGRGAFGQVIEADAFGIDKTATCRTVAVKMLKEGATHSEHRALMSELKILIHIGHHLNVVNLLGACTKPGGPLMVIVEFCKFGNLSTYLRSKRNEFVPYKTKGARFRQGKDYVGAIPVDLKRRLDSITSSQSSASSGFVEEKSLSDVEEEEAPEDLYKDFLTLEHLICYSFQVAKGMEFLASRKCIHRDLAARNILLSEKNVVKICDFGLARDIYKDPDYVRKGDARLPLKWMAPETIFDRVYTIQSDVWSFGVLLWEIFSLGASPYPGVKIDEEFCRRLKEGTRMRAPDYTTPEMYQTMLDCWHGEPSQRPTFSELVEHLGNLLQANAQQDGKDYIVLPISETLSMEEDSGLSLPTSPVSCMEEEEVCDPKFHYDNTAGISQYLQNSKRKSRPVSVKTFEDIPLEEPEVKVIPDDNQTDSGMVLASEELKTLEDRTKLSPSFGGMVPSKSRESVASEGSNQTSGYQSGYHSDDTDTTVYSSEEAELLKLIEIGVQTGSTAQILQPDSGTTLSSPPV

SMILES | inhibition [1] | IC50 [2] | IC50 [11] | IC50 [15] | IC50 [16] | IC50 [6] | IC50 [7] | further results
Cc1c2ccc(N(C)c3ccnc(Nc4ccc(C(=O)NCCCC(=O)Nc5ccccc5N)cc4)n3)cc2nn1C | 96% | 19000 nM | – | – | – | – | – | –
Cc1c2ccc(N(C)c3ccnc(Nc4ccc(C(=O)NCCC(=O)Nc5ccccc5N)cc4)n3)cc2nn1C | 97% | > 20000 nM | – | – | – | – | – | –
Cc1c2ccc(N(C)c3ccnc(Nc4cccc(C(=O)NCCCCCC(=O)NO)c4)n3)cc2nn1C | 90% | 180 nM | – | – | – | – | – | –
Cc1c2ccc(N(C)c3ccnc(Nc4ccc(C(=O)NCCCCCCCC(=O)Nc5ccccc5N)cc4)n3)cc2nn1C | 92% | 8700 nM | 3970 nM | 560 nM | > 5000 nM | 490 nM | 2680 nM | IC50 [3]: 1260 nM; IC50 [4]: 1460 nM; IC50 [5]: 2960 nM; IC50 [8]: 660 nM; IC50 [9]: > 5000 nM; IC50 [10]: 2570 nM; IC50 [12]: > 5000 nM; IC50 [13]: 3620 nM; IC50 [14]: 3070 nM
Cc1c2ccc(N(C)c3ccnc(Nc4ccc(/C=C/C(=O)NO)cc4)n3)cc2nn1C | 95% | 1400 nM | 1660 nM | 590 nM | 1600 nM | 750 nM | 1020 nM | IC50 [3]: 5300 nM; IC50 [5]: 2960 nM; IC50 [9]: > 5000 nM; IC50 [10]: 2590 nM; IC50 [12]: 3250 nM; IC50 [22]: 2890 nM; IC50 [23]: 1030 nM; IC50 [13]: 3850 nM; IC50 [14]: 4930 nM
Cc1ccc(Nc2nccc(N(C)c3ccc4c(C)n(C)nc4c3)n2)cc1C(=O)NCCCCCC(=O)NO | 87% | 820 nM | – | – | – | – | – | –
Nc1ccccc1NC(=O)c1ccc(CNC(=O)OCc2cccnc2)cc1 [ENTINOSTAT] | – | – | 3660 nM | 450 nM | > 5000 nM | 440 nM | > 5000 nM | IC50 [5]: 3100 nM; inhibition [19]: inactive; IC50 [9]: 340 nM; IC50 [10]: 2550 nM; IC50 [12]: > 5000 nM; IC50 [13]: 2400 nM; IC50 [14]: > 5000 nM
Cc1c2ccc(N(C)c3ccnc(Nc4cccc(C(=O)Nc5ccccc5N)c4)n3)cc2nn1C | 63% | 21300 nM | – | – | – | – | – | –
Cc1c2ccc(N(C)c3ccnc(Nc4cccc(/C=C/C(=O)NO)c4)n3)cc2nn1C | 97% | 3000 nM | – | – | – | – | – | –
Cc1c2ccc(N(C)c3ccnc(Nc4ccc(C(=O)NO)cc4)n3)cc2nn1C | 99% | 11300 nM | – | – | – | – | – | –
Cc1c2ccc(N(C)c3ccnc(Nc4ccc(C(=O)NCCCCC(=O)NO)cc4)n3)cc2nn1C | 94% | 680 nM | – | – | – | – | – | –
Cc1c2ccc(N(C)c3ccnc(Nc4ccc(C(=O)NCCCC(=O)NO)cc4)n3)cc2nn1C | 99% | 19800 nM | – | – | – | – | – | –
Cc1c2ccc(N(C)c3ccnc(Nc4ccc(C(=O)NCCCCCCCC(=O)NO)cc4)n3)cc2nn1C | 92% | 25 nM | 1100 nM | 270 nM | 3420 nM | 1040 nM | 930 nM | IC50 [12]: > 5000 nM

Further lines, with some results ahead:

inhibition [1] | IC50 [2] | IC50 [11] | IC50 [15] | IC50 [16] | SMILES | IC50 [6] | IC50 [7] | further results
74% | > 20000 nM | – | – | – | Cc1ccc(Nc2nccc(N(C)c3ccc4c(C)n(C)nc4c3)n2)cc1C(=O)NO | – | – | –
95% | > 20000 nM | – | – | – | Cc1c2ccc(N(C)c3ccnc(Nc4ccc(C(=O)NCC(=O)NO)cc4)n3)cc2nn1C | – | – | –
95% | – | > 5000 nM | > 5000 nM | > 5000 nM | Cc1ccc(Nc2nccc(N(C)c3ccc4c(C)n(C)nc4c3)n2)cc1S(N)(=O)=O [PAZOPANIB] | > 5000 nM | > 5000 nM | T/C [17]: 61%; Activity [18]: Active; IC50 [5]: > 5000 nM; inhibition [19]: Active; IC50 [9]: > 5000 nM; IC50 [10]: > 5000 nM; inhibition in vivo at 50 mg/kg [20]: 44%; IC50 [12]: > 5000 nM; Activity [21]: Active; IC50 [13]: > 5000 nM; IC50 [14]: > 5000 nM
93% | 5000 nM | 4150 nM | 1150 nM | > 5000 nM | Cc1c2ccc(N(C)c3ccnc(Nc4ccc(C(=O)NCCCCCCC(=O)Nc5ccccc5N)cc4)n3)cc2nn1C | 1160 nM | 3140 nM | –
98% | > 20000 nM | – | – | – | Cc1c2ccc(N(C)c3ccnc(Nc4ccc(C(=O)NCC(=O)Nc5ccccc5N)cc4)n3)cc2nn1C | – | – | –
77% | > 20000 nM | – | – | – | Cc1c2ccc(N(C)c3ccnc(Nc4cccc(C(=O)NO)c4)n3)cc2nn1C | – | – | –
98% | 17 nM | 2890 nM | 600 nM | > 5000 nM | Cc1c2ccc(N(C)c3ccnc(Nc4ccc(C(=O)NCCCCCC(=O)NO)cc4)n3)cc2nn1C | 2560 nM | 2310 nM | IC50 [12]: > 5000 nM
99% | > 20000 nM | – | – | – | Cc1c2ccc(N(C)c3ccnc(Nc4ccc(C(=O)NCCC(=O)NO)cc4)n3)cc2nn1C | – | – | –
94% | 15100 nM | – | – | – | Cc1c2ccc(N(C)c3ccnc(Nc4ccc(C(=O)NCCCCC(=O)Nc5ccccc5N)cc4)n3)cc2nn1C | – | – | –
95% | 3000 nM | 4310 nM | 870 nM | > 5000 nM | Cc1c2ccc(N(C)c3ccnc(Nc4ccc(C(=O)NCCCCCC(=O)Nc5ccccc5N)cc4)n3)cc2nn1C | 2060 nM | 3150 nM | –
